Measured values from ChEMBL document CHEMBL4196017, “Design, synthesis and identification of silicon-containing HCV NS5A inhibitors with pan-genotype activity” (Eur J Med Chem, 2018).

Columns and labels:
Mus musculus [1] = assay: Toxicity in ICR mouse assessed as body weight at 150 mg/kg, po administered via gavage once daily for 14 days (reference value: 25.8 +/- 3.5 g); format: organism-based; details: in vivo, 336 h
Mus musculus [2] = assay: Toxicity in ICR mouse assessed as effect on food consumption at 150 mg/kg, po administered via gavage once daily for 14 days; format: organism-based; details: in vivo, 336 h
In short: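 ICR mice, 5 male + 5 female per group, gavage once daily for 14 days, vehicle control; food intake recorded on day 1 of dosing and then twice weekly, with daily clinical observation.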

Mus musculus [3] = assay: Toxicity in ICR mouse assessed as kidney weight at 150 mg/kg, po administered via gavage once daily for 14 days (reference value: 1.51 +/- 0.211 g); format: organism-based; details: in vivo, 336 h
Mus musculus [4] = assay: Toxicity in ICR mouse assessed as monocyte level in serum at 150 mg/kg, po administered via gavage once daily for 14 days (reference value: 12.93 +/- 3.61%); format: organism-based; details: in vivo, 336 h
In short: (§1)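 Haematology on abdominal aortic blood taken at necropsy under ether anaesthesia after 14 daily gavage doses (20 ml/kg) in ICR mice, 5 per sex per group, vehicle control. Parameters: WBC, RBC, haemoglobin, platelets, reticulocyte ratio and differential leukocyte counts; mean ± SD, n = 10.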

Mus musculus [5] = assay: Toxicity in ICR mouse assessed as eosinophil level in serum at 150 mg/kg, po administered via gavage once daily for 14 days (reference value: 1.66 +/- 0.54%); format: organism-based; details: in vivo, 336 h; in short: as §1
Mus musculus [6] = assay: Toxicity in ICR mouse assessed as platelet count at 150 mg/kg, po administered via gavage once daily for 14 days (reference value: 1260.3 +/- 137.87 10^9/L); format: organism-based; details: in vivo, 336 h; in short: as §1
Mus musculus [7] = assay: Toxicity in ICR mouse assessed as neutrophil level in serum at 150 mg/kg, po administered via gavage once daily for 14 days (reference value: 27.74 +/- 16.27%); format: organism-based; details: in vivo, 336 h; in short: as §1
Mus musculus [8] = assay: Toxicity in ICR mouse assessed as testis weight at 150 mg/kg, po administered via gavage once daily for 14 days (reference value: 0.881 +/- 0.037 g); format: organism-based; details: in vivo, 336 h
Mus musculus [9] = assay: Toxicity in ICR mouse assessed as RBC count at 150 mg/kg, po administered via gavage once daily for 14 days (reference value: 9.04 +/- 0.8 10^12/L); format: organism-based; details: in vivo, 336 h
In short: (§2)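 ICR mice, 5 males + 5 females per group, dosed by gavage once daily at 150 mg/kg (20 ml/kg) or vehicle for 14 days; killed after the 14th dose; blood from abdominal aorta under ether anaesthesia for hematology and clinical chemistry; mean ± SD, n = 10.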

Mus musculus [10] = assay: Toxicity in ICR mouse assessed as total cholesterol level at 150 mg/kg, po administered via gavage once daily for 14 days (reference value: 0.93 +/- 0.31 mmol/L); format: organism-based; details: in vivo, 336 h
Mus musculus [11] = assay: Toxicity in ICR mouse assessed as total protein level in serum at 150 mg/kg, po administered via gavage once daily for 14 days (reference value: 53.97 +/- 1.56 g/l); format: organism-based; details: in vivo, 336 h
Mus musculus [12] = assay: Toxicity in ICR mouse assessed as brain weight at 150 mg/kg, po administered via gavage once daily for 14 days (reference value: 1.686 +/- 0.241 g); format: organism-based; details: in vivo, 336 h
Mus musculus [13] = assay: Toxicity in ICR mouse assessed as liver weight at 150 mg/kg, po administered via gavage once daily for 14 days (reference value: 4.365 +/- 0.222 g); format: organism-based; details: in vivo, 336 h
[14] = biological target: T1, Nonstructural protein 5A (Hepatitis C virus) (UniProt Q5L478); assay: Potency index, ratio of ombitasvir IC50 to compound IC50 for inhibition of NS5A in HCV genotype 3a infected in human HuH7 replicon cells expressing HCV genotype 1b chimeric replicon; format: cell-based; details: Hepatitis C virus subtype 3a
T1 sequence (whole entry): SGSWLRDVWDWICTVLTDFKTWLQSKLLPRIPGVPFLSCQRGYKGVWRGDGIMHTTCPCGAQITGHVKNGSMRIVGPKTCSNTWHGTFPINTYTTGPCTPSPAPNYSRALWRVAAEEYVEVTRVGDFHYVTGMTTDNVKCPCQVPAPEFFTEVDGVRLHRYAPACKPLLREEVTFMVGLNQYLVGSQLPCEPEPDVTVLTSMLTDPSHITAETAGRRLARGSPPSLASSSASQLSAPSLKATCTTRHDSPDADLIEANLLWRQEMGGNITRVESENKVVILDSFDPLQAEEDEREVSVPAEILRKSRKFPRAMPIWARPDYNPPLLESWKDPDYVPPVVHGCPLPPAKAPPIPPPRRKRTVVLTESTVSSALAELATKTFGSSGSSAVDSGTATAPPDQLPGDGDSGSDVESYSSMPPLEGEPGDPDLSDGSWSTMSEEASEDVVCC

Mus musculus [15] = assay: Toxicity in ICR mouse assessed as creatinine level in serum at 150 mg/kg, po administered via gavage once daily for 14 days (reference value: 25.22 +/- 3.42 umol/L); format: organism-based; details: in vivo, 336 h
Mus musculus [16] = assay: Toxicity in ICR mouse assessed as serum creatine kinase level at 150 mg/kg, po administered via gavage once daily for 14 days (reference value: 705.78 +/- 330.84 U/L); format: organism-based; details: in vivo, 336 h
Mus musculus [17] = assay: Toxicity in ICR mouse assessed as direct bilirubin level in serum at 150 mg/kg, po administered via gavage once daily for 14 days (reference value: 7.6 +/- 0.59 umol/L); format: organism-based; details: in vivo, 336 h
Mus musculus [18] = assay: Toxicity in ICR mouse assessed as gamma glutamyltransferase level in serum at 150 mg/kg, po administered via gavage once daily for 14 days (reference value: 0 U/L); format: organism-based; details: in vivo, 336 h
Mus musculus [19] = assay: Toxicity in ICR mouse assessed as total bilirubin level in serum at 150 mg/kg, po administered via gavage once daily for 14 days (reference value: 9.95 +/- 2.18 umol/L); format: organism-based; details: in vivo, 336 h
Mus musculus [20] = assay: Toxicity in ICR mouse assessed as thymus weight at 150 mg/kg, po administered via gavage once daily for 14 days (reference value: 0.289 +/- 0.081 g); format: organism-based; details: in vivo, 336 h
Mus musculus [21] = assay: Toxicity in ICR mouse assessed as spleen weight at 150 mg/kg, po administered via gavage once daily for 14 days (reference value: 0.355 +/- 0.1 g); format: organism-based; details: in vivo, 336 h
Mus musculus [22] = assay: Toxicity in ICR mouse assessed as WBC count at 150 mg/kg, po administered via gavage once daily for 14 days (reference value: 7.03 +/- 1.56 10^9/L); format: organism-based; details: in vivo, 336 h; in short: as §2
Mus musculus [23] = assay: Toxicity in ICR mouse assessed as serum glutamate dehydrogenase level at 150 mg/kg, po administered via gavage once daily for 14 days (reference value: 13.78 +/- 2.86 U/L); format: organism-based; details: in vivo, 336 h
Mus musculus [24] = assay: Toxicity in ICR mouse assessed as albumin level in serum at 150 mg/kg, po administered via gavage once daily for 14 days (reference value: 25.87 +/- 1.67 g/l); format: organism-based; details: in vivo, 336 h; in short: as §2
Mus musculus [25] = assay: Toxicity in ICR mouse assessed as blood urea nitrogen level in serum at 150 mg/kg, po administered via gavage once daily for 14 days (reference value: 10.44 +/- 1.77 mmol/L); format: organism-based; details: in vivo, 336 h; in short: as §2
[26] = biological target: T1, Nonstructural protein 5A (Hepatitis C virus); assay: Potency index, ratio of ombitasvir IC50 to compound IC50 for inhibition of NS5A in HCV genotype 6a infected in human HuH7 replicon cells expressing HCV genotype 1b chimeric replicon; format: cell-based; details: Hepatitis C virus subtype 6a
Mus musculus [27] = assay: Toxicity in ICR mouse assessed as ovary weight at 150 mg/kg, po administered via gavage once daily for 14 days (reference value: 0.079 +/- 0.007 g); format: organism-based; details: in vivo, 336 h

In the case of `CC[Si](CC)(CC)c1ccc(N2[C@H](c3ccc(NC(=O)[C@@H]4CCCN4C(=O)[C@@H](NC(=O)OC)C(C)C)cc3)CC[C@H]2c2ccc(NC(=O)[C@@H]3CCCN3C(=O)[C@@H](NC(=O)OC)C(C)C)cc2)cc1`, the Activity (Mus musculus [1]) is reported as 24 g, the Activity (Mus musculus [2]) is reported as “Non-Toxic” and the Activity (Mus musculus [3]) is reported as 1.579 g. The Activity (Mus musculus [4]) was 12.44%, the Activity (Mus musculus [5]) was 1.88% and the Activity (Mus musculus [6]) was 1263.4 ×10⁹ /L. For the same compound, the Activity (Mus musculus [7]) was 33.12%, the Activity (Mus musculus [8]) was 0.789 g and the Activity (Mus musculus [9]) was 9 ×10¹² /L. The Activity (Mus musculus [10]) was 0.85 mmol/L, the Activity (Mus musculus [11]) was 52.31 g/L and the Activity (Mus musculus [12]) was 1.807 g. The Activity (Mus musculus [13]) was 4.346 g, the Ratio IC50 [14] was 8.6 and the Activity (Mus musculus [15]) was 23.2 µmol/L. It also gave an Activity (Mus musculus [16]) of 953.3 U/L, an Activity (Mus musculus [17]) of 8.57 µmol/L and an Activity (Mus musculus [18]) of 0.03 U/L. It also gave an Activity (Mus musculus [19]) of 11.24 µmol/L, an Activity (Mus musculus [20]) of 0.24 g and an Activity (Mus musculus [21]) of 0.345 g. It also gave an Activity (Mus musculus [22]) of 6.2 ×10⁹ /L, an Activity (Mus musculus [23]) of 15.1 U/L and an Activity (Mus musculus [24]) of 25.38 g/L. It also gave an Activity (Mus musculus [25]) of 10.16 mmol/L, a Ratio IC50 [26] of 7.6 and an Activity (Mus musculus [27]) of 0.097 g.
